In the RNAGym collection of RNA variant scans (doi:10.1002/anie.201605470):

B1: Osa-1-4 twister ribozyme (parent)
chain: CCGCCUAACACUGCCAAUGCCGGUCCCAAGCCCGGAUAAAAGUGGAGGGGGCGG

Variants of: B1
Assay: self-cleavage, relative activity (ratio to wild type); higher = more cleavage; co-transcriptional
In short: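 For each read, cleavage status was taken from whether upstream sequence was present. The reads came from an Oryza sativa twister ribozyme of 54 nucleotides, whose DNA template was synthesised with 97 % wild-type base and 1 % of each other base at the 48 positions downstream of the cleavage site. The template was transcribed in vitro at 37 °C for 2 h with co-transcriptional self-cleavage, and the RNA was reverse-transcribed using a template-switching oligonucleotide, PCR-amplified and deep-sequenced. Relative activity is the fraction cleaved normalised to wild type.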
A29U G44C showed a self-cleavage of 0.12. Variant A29U G44A has a self-cleavage of 0.06. Variant A29U G44U has a self-cleavage of 0.07. A29U G22C showed a self-cleavage of 0.04. For A29U G22A, the self-cleavage was 0.12. In the case of A29U G22U, the self-cleavage is reported as 0.08. Work on A29U C32G yielded a self-cleavage of 0.03. In the case of A29U C32A, the self-cleavage is reported as 0.04. Work on A29U C32U yielded a self-cleavage of 0.03. A29U C52U gave a self-cleavage of 0.19. A29U C52G gave a self-cleavage of 0.12. With A29U C52A the self-cleavage was 0.08. With G30A G47C the self-cleavage was 0.02. Variant G30A G47U has a self-cleavage of 0.02. In the case of G30A G47A, the self-cleavage is reported as 0.03. A29U C20U showed a self-cleavage of 0.21. Variant A29U C20G has a self-cleavage of 0.03. With A29U C20A the self-cleavage was 0.12. A29U G53C showed a self-cleavage of 0.04. Variant A29U G53A has a self-cleavage of 0.07. A29U G53U showed a self-cleavage of 0.06. For A29U A38G, the self-cleavage was 0.09. In the case of A29U A38C, the self-cleavage is reported as 0.08. For A29U A38U, the self-cleavage was 0.09. A29U G54C gave a self-cleavage of 0.06. For A29U G54A, the self-cleavage was 0.09. Work on A29U G54U yielded a self-cleavage of 0.27. A29U G13C showed a self-cleavage of 0.01. In the case of A29U G13U, the self-cleavage is reported as 0.02. With A29U G13A the self-cleavage was 0.04. With A29U U43C the self-cleavage was 0.06. Variant A29U U43A has a self-cleavage of 0.06. A29U U43G showed a self-cleavage of 0.08. Work on A29U U24G yielded a self-cleavage of 0.01. Variant A29U U24C has a self-cleavage of 0.06. In the case of A29U U24A, the self-cleavage is reported as 0.32. With A29U G34U the self-cleavage was 0.05. A29U G34C showed a self-cleavage of 0.05. For A29U G34A, the self-cleavage was 0.07. A29U A39G showed a self-cleavage of 0.07. Work on A29U A39C yielded a self-cleavage of 0.05. Work on A29U A39U yielded a self-cleavage of 0.07. For G30A G50A, the self-cleavage was 0.04. Variant G30A G50C has a self-cleavage of 0.04. Work on G30A G50U yielded a self-cleavage of 0.04. A29U U37C showed a self-cleavage of 0.14. A29U U37G gave a self-cleavage of 0.23. A29U U37A showed a self-cleavage of 0.16. In the case of A29U G19C, the self-cleavage is reported as 0.03. Variant A29U G19U has a self-cleavage of 0.05. In the case of A29U G19A, the self-cleavage is reported as 0.05. A29G U43C gave a self-cleavage of 0.08. Variant A29G U43A has a self-cleavage of 0.07. A29G U43G showed a self-cleavage of 0.06. For A29U U18G, the self-cleavage was 0.25. A29U U18C showed a self-cleavage of 0.13. With A29U U18A the self-cleavage was 0.12. With G30A G44A the self-cleavage was 0.04. G30A G44C gave a self-cleavage of 0.04. G30A G44U showed a self-cleavage of 0.04. Variant A29U C26G has a self-cleavage of 0.05. In the case of A29U C26A, the self-cleavage is reported as 0.03. Variant A29U C26U has a self-cleavage of 0.07. Variant A29U A36G has a self-cleavage of 0.24. A29U A36U gave a self-cleavage of 0.17. For A29U A36C, the self-cleavage was 0.03. For A29U C33G, the self-cleavage was 0.04. Work on A29U C33U yielded a self-cleavage of 0.08. Variant A29U C33A has a self-cleavage of 0.04. In the case of A29U C21U, the self-cleavage is reported as 0.15. With A29U C21G the self-cleavage was 0.04. In the case of A29U C21A, the self-cleavage is reported as 0.05. With A29U C11U the self-cleavage was 0.08. A29U C11G showed a self-cleavage of 0.04. Variant A29U C11A has a self-cleavage of 0.05. In the case of A29G U37A, the self-cleavage is reported as 0.32. A29G U37C showed a self-cleavage of 0.28. Work on A29G U37G yielded a self-cleavage of 0.44. A29U C14A showed a self-cleavage of 0.03. Variant A29U C14G has a self-cleavage of 0.04. For A29U C14U, the self-cleavage was 0.05. G30A G51A gave a self-cleavage of 0.04. For G30A G51C, the self-cleavage was 0.02. G30A G34A gave a self-cleavage of 0.11. With G30A G34U the self-cleavage was 0.04. Variant G30A G34C has a self-cleavage of 0.05. With A29U G35C the self-cleavage was 0.04. A29U G35U showed a self-cleavage of 0.09. A29U G35A gave a self-cleavage of 0.11. Work on A29U A8U yielded a self-cleavage of 0.05. With A29U A8C the self-cleavage was 0.04. A29U A8G gave a self-cleavage of 0.11. A29G U24G showed a self-cleavage of 0.02. G30A G35C showed a self-cleavage of 0.03. With G30A G35U the self-cleavage was 0.04. Variant G30A G35A has a self-cleavage of 0.05. Work on A29U U12C yielded a self-cleavage of 0.05. For A29U U12A, the self-cleavage was 0.08. Work on A29U U12G yielded a self-cleavage of 0.04. Work on A29U G47U yielded a self-cleavage of 0.03. A29U G47C showed a self-cleavage of 0.03. For A29U G47A, the self-cleavage was 0.03. Work on A29U A7U yielded a self-cleavage of 0.05. Work on A29U A7C yielded a self-cleavage of 0.02. For A29U A7G, the self-cleavage was 0.06. With G30A G49A the self-cleavage was 0.02. Variant G30A G49C has a self-cleavage of 0.02. For G30A G49U, the self-cleavage was 0.03. Variant A29U G49A has a self-cleavage of 0.03. Work on A29U G49U yielded a self-cleavage of 0.02. A29U G49C showed a self-cleavage of 0.04. For A29U G48U, the self-cleavage was 0.03. Work on A29U G48A yielded a self-cleavage of 0.03. Work on A29U G48C yielded a self-cleavage of 0.03. In the case of G30A G48U, the self-cleavage is reported as 0.01. Variant G30A G48A has a self-cleavage of 0.01. Variant G30A G48C has a self-cleavage of 0.02. A29U C25U gave a self-cleavage of 0.1. Variant A29U C25G has a self-cleavage of 0.05. Variant A29U C25A has a self-cleavage of 0.03. Variant A29U has a self-cleavage of 0.21. Variant G30A G45C has a self-cleavage of 0.02. Work on G30A G45U yielded a self-cleavage of 0.02. G30A G45A gave a self-cleavage of 0.03. Variant A29U G45U has a self-cleavage of 0.03. A29U G45A gave a self-cleavage of 0.03. For A29U G45C, the self-cleavage was 0.03. Variant A29U G42C has a self-cleavage of 0.04. For A29U G42A, the self-cleavage was 0.06. For A29U G42U, the self-cleavage was 0.03. Variant G30A has a self-cleavage of 0.04. A29U G50U gave a self-cleavage of 0.09. With A29U G50C the self-cleavage was 0.04. Work on A29U G50A yielded a self-cleavage of 0.13. A29U C9G showed a self-cleavage of 0.07. For A29U C9U, the self-cleavage was 0.05. For A29U C9A, the self-cleavage was 0.03. A29U G51A gave a self-cleavage of 0.06. Work on A29U G51U yielded a self-cleavage of 0.04. Variant A29U G51C has a self-cleavage of 0.05. Variant A29U C31G has a self-cleavage of 0.03. In the case of A29U C31U, the self-cleavage is reported as 0.06. A29U C31A showed a self-cleavage of 0.02. A29U A46U showed a self-cleavage of 0.04. A29U A46G showed a self-cleavage of 0.04. Variant A29U A46C has a self-cleavage of 0.02. Variant A29U C27U has a self-cleavage of 0.08. With A29U C27G the self-cleavage was 0.05. For A29U C27A, the self-cleavage was 0.03. Variant A29U G23A has a self-cleavage of 0.08. Variant A29U G23U has a self-cleavage of 0.03. For A29U G23C, the self-cleavage was 0.03. A29U A40C gave a self-cleavage of 0.03. Variant A29U A40U has a self-cleavage of 0.06. Variant A29U A40G has a self-cleavage of 0.08. G30A G42U showed a self-cleavage of 0.02. In the case of G30A G42C, the self-cleavage is reported as 0.03. With G30A G42A the self-cleavage was 0.04. In the case of A29U C15U, the self-cleavage is reported as 0.07. In the case of A29U C15G, the self-cleavage is reported as 0.09. A29U C15A gave a self-cleavage of 0.04. Work on A29U A41C yielded a self-cleavage of 0.13. Work on A29U A41U yielded a self-cleavage of 0.2. In the case of A29U A41G, the self-cleavage is reported as 0.06. Variant A29U G30A has a self-cleavage of 0.03. Work on A29U G30C yielded a self-cleavage of 0.02. Work on A29U G30U yielded a self-cleavage of 0.03.
